ChEMBL document CHEMBL1140048, “NO-donors. Part 17: Synthesis and antimicrobial activity of novel ketoconazole-NO-donor hybrid compounds” (Bioorg Med Chem, 2008)
In brackets after ≈: the same amount, converted by molar mass.

Legend:
[1] = tested on: Candida; experiment: Antifungal activity against Candida sp. by microdilution assay; type: functional
In short: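 Broth microdilution per NCCLS guidelines in RPMI 1640 (L-glutamine, MOPS, no bicarbonate). An 8 mM stock in DMSO/methanol (1:10) was serially diluted twofold in medium; NONOate sodium salts were diluted in 0.1 M NaOH, with only the final step in medium, used at once. Final inoculum 6×10^3 CFU/mL, 30 °C, 24 h. MIC read nephelometrically as the lowest dilution with no visible growth.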

[2] = tested on: Aspergillus terreus; experiment: Ratio of MIC for drug to ketoconazole against Aspergillus terreus; type: functional
In short: (§1)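 FIC is calculated as the MIC of the test compound divided by the MIC of ketoconazole. Both MICs come from 24 h NCCLS broth microdilution in RPMI 1640/MOPS, starting from an 8 mM stock in twofold dilutions, at 6×10^3 CFU/mL. Incubation is at 37 °C for A. fumigatus and A. terreus and at 30 °C for the other strains.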

[3] = tested on: Aspergillus fumigatus; experiment: Ratio of MIC for drug to ketoconazole against Aspergillus fumigatus; type: functional; in short: as §1
[4] = tested on: Aspergillus fumigatus; experiment: Antifungal activity against Aspergillus fumigatus after 24 hrs by broth microdilution method; type: functional
In short: (§2)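 Broth microdilution per NCCLS in RPMI 1640 (L-glutamine, MOPS, no bicarbonate). An 8 mM stock in DMSO/methanol 1:10 is serially diluted twofold; NONOate salts go through 0.1 M NaOH, with only the last step in medium. Inoculum is 6×10^3 CFU/mL final. A. fumigatus and A. terreus are incubated 24 h at 37 °C; others at 30 °C. MIC is the lowest dilution without visible growth, read nephelometrically.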

[5] = tested on: Aspergillus niger; experiment: Antifungal activity against Aspergillus niger after 24 hrs by broth microdilution method; type: functional; in short: as §2
[6] = tested on: Candida albicans; experiment: Antifungal activity against Candida albicans after 24 hrs by broth microdilution method; type: functional; in short: as §2
[7] = tested on: Nakaseomyces glabratus; experiment: Antifungal activity against Candida glabrata after 24 hrs by broth microdilution method; type: functional; in short: as §2
[8] = tested on: Penicillium chrysogenum; experiment: Antifungal activity against Penicillium notatum after 24 hrs by broth microdilution method; type: functional; in short: as §2
[9] = tested on: Aspergillus terreus; experiment: Antifungal activity against Aspergillus terreus after 24 hrs by broth microdilution method; type: functional; in short: as §2
[10] = tested on: Sporobolomyces salmonicolor; experiment: Antifungal activity against Sporobolomyces salmonicolor after 24 hrs by broth microdilution method; type: functional; in short: as §2
[11] = tested on: Aspergillus niger; experiment: Ratio of MIC for drug to ketoconazole against Aspergillus niger; type: functional; in short: as §1
[12] = tested on: Fusarium oxysporum; experiment: Ratio of MIC for drug to ketoconazole against Fusarium oxysporum; type: functional
[13] = tested on: Candida albicans; experiment: Ratio of MIC for drug to ketoconazole against Candida albicans; type: functional; in short: as §1
[14] = tested on: Nakaseomyces glabratus; experiment: Ratio of MIC for drug to ketoconazole against Candida glabrata; type: functional; in short: as §1
[15] = tested on: Sporobolomyces salmonicolor; experiment: Ratio of MIC for drug to ketoconazole against Sporobolomyces salmonicolor; type: functional; in short: as §1
[16] = tested on: Penicillium chrysogenum; experiment: Ratio of MIC for drug to ketoconazole against Penicillium notatum; type: functional; in short: as §1
[17] = tested on: Fusarium oxysporum; experiment: Antifungal activity against Fusarium oxysporum after 24 hrs by agar diffusion method
[18] = Chemical stability of compound assessed as half life of nitric oxide release at pH 7.4; type: physicochemical; details: buffer

Structure (SMILES)	MIC [1] [µg/mL]	Ratio [2]	Ratio [3]	MIC [4] [µM]	MIC [5] [µM]	MIC [6] [µM]	MIC [7] [µM]	MIC [8] [µM]	MIC [9] [µM]	MIC [10] [µM]	Ratio [11]	Ratio [12]	Ratio [13]	Ratio [14]	Ratio [15]	Ratio [16]	MIC [17] [µM]	t1/2 [18] [min]
NCCCN(CCCN)N(O)N=O	5000 (≈ 26.1 mM)	–	–	–	–	–	–	–	–	–	–	–	–	–	–	–	–	–
NCCN(CCN)/[N+]([O-])=N/O	2000 (≈ 12.3 mM)	–	–	–	–	–	–	–	–	–	–	–	–	–	–	–	–	–
Clc1ccc([C@@]2(Cn3ccnc3)OC[C@H](COc3ccc(N4CCNCC4)cc3)O2)c(Cl)c1	–	64	32	2000 (≈ 979 µg/mL)	2000 (≈ 979 µg/mL)	25 (≈ 12.2 µg/mL)	50 (≈ 24.5 µg/mL)	250 (≈ 122 µg/mL)	2000 (≈ 979 µg/mL)	25 (≈ 12.2 µg/mL)	32	4	1	4	16	31.25	2000 (≈ 979 µg/mL)	–
O=C(CO/N=[N+](\[O-])N1CCCC1)N1CCN(c2ccccc2)CC1	–	–	–	> 2000	> 2000	> 2000	> 2000	> 2000	> 2000	> 2000	–	–	–	–	–	–	> 2000	–
CC(C)(CO[N+](=O)[O-])C(=O)N1CCN(c2ccccc2)CC1	–	–	–	> 2000	> 2000	> 2000	> 2000	> 2000	> 2000	> 2000	–	–	–	–	–	–	> 2000	–
O=C(CO[N+](=O)[O-])N1CCN(c2ccccc2)CC1	–	–	–	> 2000	> 2000	> 2000	> 2000	> 2000	> 2000	> 2000	–	–	–	–	–	–	> 2000	–
O=[N+]([O-])OCCN1CCN(c2ccccc2)CC1	–	–	–	> 2000	> 2000	> 2000	> 2000	> 2000	> 2000	> 2000	–	–	–	–	–	–	> 2000	–
[O-]/[N+](=N\O)N1CCN(c2ccccc2)CC1	–	–	–	> 2000	> 2000	> 2000	> 2000	> 2000	> 2000	> 2000	–	–	–	–	–	–	> 2000	–
CCO/N=[N+](\[O-])N1CCN(c2ccccc2)CC1	–	–	–	> 2000	> 2000	> 2000	> 2000	> 2000	> 2000	> 2000	–	–	–	–	–	–	> 2000	–
COCO/N=[N+](\[O-])N1CCN(c2ccccc2)CC1	–	–	–	> 2000	> 2000	> 2000	> 2000	> 2000	> 2000	> 2000	–	–	–	–	–	–	> 2000	–
O=C(CO[N+](=O)[O-])N1CCN(c2ccc(OC[C@H]3CO[C@](Cn4ccnc4)(c4ccc(Cl)cc4Cl)O3)cc2)CC1	–	0.4	0.4	25 (≈ 14.8 µg/mL)	12.5 (≈ 7.41 µg/mL)	25 (≈ 14.8 µg/mL)	1.56 (≈ 0.924 µg/mL)	2.5 (≈ 1.48 µg/mL)	12.5 (≈ 7.41 µg/mL)	0.16 (≈ 0.0948 µg/mL)	0.2	0.2	1	0.12	0.1	0.31	100 (≈ 59.2 µg/mL)	–
O=[N+]([O-])OCCN1CCN(c2ccc(OC[C@H]3CO[C@](Cn4ccnc4)(c4ccc(Cl)cc4Cl)O3)cc2)CC1	–	32	16	1000 (≈ 578 µg/mL)	250 (≈ 145 µg/mL)	12.5 (≈ 7.23 µg/mL)	6.25 (≈ 3.62 µg/mL)	62.5 (≈ 36.2 µg/mL)	1000 (≈ 578 µg/mL)	15.6 (≈ 9.02 µg/mL)	4	2	0.5	0.5	10	7.81	1000 (≈ 578 µg/mL)	–
[Na+].[O-]/N=[N+](\[O-])N1CCN(c2ccc(OC[C@H]3CO[C@](Cn4ccnc4)(c4ccc(Cl)cc4Cl)O3)cc2)CC1	–	3.2	3.2	200	100	100	12.5	20	100	1.25	1.6	0.4	4	1	0.8	2.5	200	4.5
CCO/N=[N+](\[O-])N1CCN(c2ccc(OC[C@H]3CO[C@](Cn4ccnc4)(c4ccc(Cl)cc4Cl)O3)cc2)CC1	–	0.1	0.2	12.5 (≈ 7.22 µg/mL)	1.56 (≈ 0.901 µg/mL)	50 (≈ 28.9 µg/mL)	3.13 (≈ 1.81 µg/mL)	1.25 (≈ 0.722 µg/mL)	3.13 (≈ 1.81 µg/mL)	0.16 (≈ 0.0924 µg/mL)	0.025	0.1	2	0.25	0.1	0.16	50 (≈ 28.9 µg/mL)	–
COCO/N=[N+](\[O-])N1CCN(c2ccc(OC[C@H]3CO[C@](Cn4ccnc4)(c4ccc(Cl)cc4Cl)O3)cc2)CC1	–	0.26	0.13	8 (≈ 4.75 µg/mL)	4 (≈ 2.37 µg/mL)	25 (≈ 14.8 µg/mL)	3.13 (≈ 1.86 µg/mL)	1.56 (≈ 0.926 µg/mL)	8 (≈ 4.75 µg/mL)	2 (≈ 1.19 µg/mL)	0.06	0.5	1	0.25	1.3	0.2	250 (≈ 148 µg/mL)	–
O=C(CO/N=[N+](\[O-])N1CCCC1)N1CCN(c2ccc(OC[C@H]3CO[C@](Cn4ccnc4)(c4ccc(Cl)cc4Cl)O3)cc2)CC1	–	2	2	125 (≈ 82.6 µg/mL)	62.5 (≈ 41.3 µg/mL)	25 (≈ 16.5 µg/mL)	12.5 (≈ 8.26 µg/mL)	8 (≈ 5.28 µg/mL)	62.5 (≈ 41.3 µg/mL)	2 (≈ 1.32 µg/mL)	1	2	1	1	1.3	1	1000 (≈ 661 µg/mL)	–
CC(C)(CO[N+](=O)[O-])C(=O)N1CCN(c2ccc(OC[C@H]3CO[C@](Cn4ccnc4)(c4ccc(Cl)cc4Cl)O3)cc2)CC1	–	0.05	0.05	3.13 (≈ 1.99 µg/mL)	1.56 (≈ 0.99 µg/mL)	6.25 (≈ 3.97 µg/mL)	3.13 (≈ 1.99 µg/mL)	8 (≈ 5.08 µg/mL)	1.56 (≈ 0.99 µg/mL)	0.6 (≈ 0.381 µg/mL)	0.025	0.05	0.25	0.25	0.38	1	25 (≈ 15.9 µg/mL)	–
CC(=O)N1CCN(c2ccc(OCC3COC(Cn4ccnc4)(c4ccc(Cl)cc4Cl)O3)cc2)CC1 (stereo not drawn) [KETOCONAZOLE]	–	–	–	62.5 (≈ 33.2 µg/mL)	62.5 (≈ 33.2 µg/mL)	25 (≈ 13.3 µg/mL)	12.5 (≈ 6.64 µg/mL)	8 (≈ 4.25 µg/mL)	31.2 (≈ 16.6 µg/mL)	1.56 (≈ 0.829 µg/mL)	–	–	–	–	–	–	500 (≈ 266 µg/mL)	–
c1ccc(N2CCNCC2)cc1 [PHENYLPIPERAZINE]	–	–	–	> 2000	> 2000	> 2000	> 2000	> 2000	> 2000	> 2000	–	–	–	–	–	–	> 2000	–
